Assay results gathered from unrelated publications.
Lines come from different studies, so protocols differ. pIC50: −log10 of the molar value.
Read-out: cell growth or viability

| SMILES | cell line | technique | time | pIC50 |
| --- | --- | --- | --- | --- |
| CC(=NNC(=O)c1cc(-c2ccccc2)n(-c2ccc(S(N)(=O)=O)cc2)n1)c1ccc(C)cc1 | HT-29 | fluorescence | 48 h | 4.66 |
| Nc1cccc2c1C(=O)N(C1CCC(=O)NC1=O)C2=O (centres unmarked) | SU-DHL-4 | CCK-8 | 7 days | < 4.70 |
| CC(=O)OC[C@H]1O[C@@H]([S-])[C@H](OC(C)=O)[C@@H](OC(C)=O)[C@@H]1OC(C)=O.CCP(CC)CC.[Au+] | IMR-90 | MTT | 48 h | 5.28 |
| O=C(NO)c1ccc(NCc2cnc3ccccc3c2)cc1 | LLC-PK1 | – | 48 h | 5.03 |
| CC(=O)O[C@@H]1CC[C@@]2(C)[C@@H](CC[C@]3(C)[C@@H]2C(=O)C=C2[C@@H]4[C@@H](C)[C@H](C)CC[C@]4(C)CC[C@]23C)[C@@]1(C)C(=O)O | Caco-2 | MTT | 6 h | 5.79 |
| O=c1c2cc(Cl)ccc2nc(-c2ccccc2)n1N=Cc1ccco1 | LLC-PK1 | MTT | 72 h | 3.81 |
| CC(C)(C)c1cnc(CSc2cnc(NC(=O)C3CCN(C(=O)CCCCCCCN4Cc5cc6c(cc5C4)C(=O)N(C4CCC(=O)NC4=O)C6=O)CC3)s2)o1 (centres unmarked) | SK-UT-1 | MTT | – | 6.97 |
| O=c1c2cc(Cl)ccc2nc(-c2ccccc2)n1N=Cc1ccccc1 | LLC-PK1 | MTT | 72 h | 3.52 |
| CN1CCC(NC2CCc3[nH]c4c(C(N)=O)ccc(-c5ccccc5Cl)c4c3C2)CC1 (centres unmarked) | SU-DHL-4 | – | 96 h | 7.65 |
| NS(=O)(=O)c1ccc(-n2nc(C(=O)NN3C(=O)c4ccccc4C3=O)cc2-c2ccccc2)cc1 | HT-29 | fluorescence | 48 h | 4.32 |
| O=C(NO)c1ccc(N2CCN(Cc3cnc4ccccc4c3)CC2)cc1 | LLC-PK1 | – | 48 h | < 4.16 |
| O=c1c2cc(Cl)ccc2nc(-c2ccccc2)n1N=Cc1cccc([N+](=O)[O-])c1 | LLC-PK1 | MTT | 72 h | 3.83 |
| NS(=O)(=O)c1ccc(-n2nc(-c3nnc(S)o3)cc2-c2ccccc2)cc1 | HT-29 | fluorescence | 48 h | 4.40 |
| O=c1c2cc(Cl)ccc2nc(-c2ccccc2)n1N=Cc1ccccc1Cl | LLC-PK1 | MTT | 72 h | 3.46 |
| Cc1ccc(S(=O)(=O)n2cc(CNc3ccc(C(=O)NO)cc3)c3ccccc32)cc1 | LLC-PK1 | – | 48 h | 5.00 |
| O=c1c2cc(Cl)ccc2nc(-c2ccccc2)n1N=Cc1ccc(Br)cc1O | LLC-PK1 | MTT | 72 h | 4.46 |
| NS(=O)(=O)c1ccc(-n2nc(C(=O)NN3C(=O)CCC3=O)cc2-c2ccccc2)cc1 | HT-29 | fluorescence | 48 h | 4.50 |
| O=C(CCSSc1ccccc1/C=N/NC(=O)c1ccccc1)OC[C@H]1OC(O)[C@H](O)[C@@H](O)[C@@H]1O (some centres unmarked) | A2780 | MTT | – | 4.64 |
| O=c1c2cc(Cl)ccc2nc(-c2ccccc2)n1N=Cc1ccccc1O | LLC-PK1 | MTT | 72 h | 4.12 |
| COc1ccc(C=NNC(=O)c2cc(-c3ccccc3)n(-c3ccc(S(N)(=O)=O)cc3)n2)cc1OC | HT-29 | fluorescence | 48 h | 4.59 |
